# Where “and” joins values, the source holds several entries; their conditions need not be identical. Equal entries are not always repeated. Starred links: 1 amine or outer side, 2 acyl side, 3 side chain; linkers in the order of their positions; H or OH if unused. Non-standard residues stand in square brackets, D forms with d. Residues, ends and D or L forms follow the SMILES beside them. *: point of attachment. Phe(4-NH(5-NH2triazol-3-yl)) = Nc1nc(Nc2ccc(C[C@H](N)C(=O)O)cc2)n[nH]1; dNva(5-oxo-5-(4-MeOPh)) = COc1ccc(C(=O)CC[C@@H](N)C(=O)O)cc1; X1 = Nc1nc(Nc2ccc(C[C@@H](N[*:1])C(=O)[*:2])cc2)n[nH]1; d(hArg(Et2)) = CCN=C(NCC)NCCCC[C@@H](N)C(=O)O; hArg(Et2) = CCN=C(NCC)NCCCC[C@H](N)C(=O)O; Triazol3yl(1,2,4-5-NH2) = Nc1nc(*)n[nH]1; dPhe(4-Cl) = N[C@H](Cc1ccc(Cl)cc1)C(=O)O; d2Nal = N[C@H](Cc1ccc2ccccc2c1)C(=O)O; Lys(iPr) = CC(C)NCCCC[C@H](N)C(=O)O; NMeY = CN[C@@H](Cc1ccc(O)cc1)C(=O)O; dCit = NC(=O)NCCC[C@@H](N)C(=O)O; d3Pal = N[C@H](Cc1cccnc1)C(=O)O; NMeL = CN[C@@H](CC(C)C)C(=O)O; Nicotinoyl = O=C(c1cccnc1)*; dOrn = NCCC[C@@H](N)C(=O)O; Orn = NCCC[C@H](N)C(=O)O
# Assays:
# [1] = species: Homo sapiens; assay: In vitro antagonistic potency relative to Ac-delta-3-Pro1-(D)Fpa2-(D)Trp3,6]GnRH; assay type: functional
# In short: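 Cultured rat pituitary cells. Peptides were scored for inhibition of GnRH-mediated LH secretion, and potency is expressed relative to the standard antagonist [Ac-Δ3-Pro1,DFpa2,DTrp3,6]GnRH (= 1.0).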
# [2] = species: Rattus norvegicus; assay: The compound was tested in vitro for the histamine release; assay type: functional; conditions: read-out: ED50 (the source's name)
# [3] = species: Rattus norvegicus; assay: Antiovulatory activity measured in rat; assay type: functional; set-up: unit: ug/rat
# In short: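 Corbin–Beattie rat antiovulatory assay. Cycling female rats of 250-300 g were given a single sc injection of peptide at noon on proestrus. Vehicle was saline or 5% DMSO in saline (200 μL), or corn oil where flagged. Result is expressed as dose in μg/rat with the number of rats ovulating over the number treated.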
# [4] = Retention time of the compound; assay type: ADME
# In short: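 Peptide (0.5 mg/mL, 10 μL) was loaded in TEAP pH 7.0/CH3CN (76/24), acidified with H3PO4 where insoluble. Elution used a 30-48% CH3CN gradient over 30 min at 1.5 mL/min. Retention time is reported in minutes.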
EC50 [2],RT [4],SMILES,Potency [1],AOA [3]
11 µg/mL,,CCN=C(NCC)NCCCC[C@H](NC(=O)[C@H](CC(C)C)NC(=O)[C@@H](CCCCNC(=NCC)NCC)NC(=O)[C@H](Cc1ccc(O)cc1)NC(=O)[C@H](CO)NC(=O)[C@@H](Cc1cccnc1)NC(=O)[C@@H](Cc1ccc(Cl)cc1)NC(=O)[C@@H](Cc1ccc2ccccc2c1)NC(C)=O)C(=O)N1CCC[C@H]1C(=O)N[C@H](C)C(N)=O (Ac-[d2Nal][dPhe(4-Cl)][d3Pal]SY[d(hArg(Et2))]L[hArg(Et2)]P[dA]-NH2),2.17,2.5
158 µg/mL,,"CC(=O)N[C@H](Cc1ccc2ccccc2c1)C(=O)N[C@H](Cc1ccc(Cl)cc1)C(=O)N[C@H](Cc1cccnc1)C(=O)N[C@@H](CO)C(=O)N[C@@H](CCCNc1n[nH]c(N)n1)C(=O)N[C@H](CCCNc1n[nH]c(N)n1)C(=O)N[C@@H](CC(C)C)C(=O)N[C@@H](CCCCNC(C)C)C(=O)N1CCC[C@H]1C(=O)N[C@H](C)C(N)=O (Ac-[d2Nal][dPhe(4-Cl)][d3Pal]S[Orn](Triazol3yl(1,2,4-5-NH2))[dOrn](Triazol3yl(1,2,4-5-NH2))L[Lys(iPr)]P[dA]-NH2)",0.2,2
,8.45 min,CC(=O)N[C@H](Cc1ccc2ccccc2c1)C(=O)N[C@H](Cc1ccc(Cl)cc1)C(=O)N[C@H](Cc1cccnc1)C(=O)N[C@@H](CO)C(=O)N[C@@H](Cc1ccc(Nc2n[nH]c(N)n2)cc1)C(=O)N[C@H](Cc1ccc(Nc2n[nH]c(N)n2)cc1)C(=O)N[C@@H](CC(C)C)C(=O)N[C@@H](CCCCNC(C)C)C(=O)N1CCC[C@H]1C(=O)NCC(N)=O (Ac-[d2Nal][dPhe(4-Cl)][d3Pal]S[Phe(4-NH(5-NH2triazol-3-yl))][X1]L[Lys(iPr)]PG-NH2) [listing 1 of 2 here],,
,16.3 min,CC(=O)N[C@H](Cc1ccc2ccccc2c1)C(=O)N[C@H](Cc1ccc(Cl)cc1)C(=O)N[C@H](Cc1cccnc1)C(=O)N[C@@H](CO)C(=O)N[C@@H](Cc1ccc(O)cc1)C(=O)N[C@H](Cc1cccnc1)C(=O)N[C@@H](CC(C)C)C(=O)N[C@@H](CCCCNC(C)C)C(=O)N1CCC[C@H]1C(=O)N[C@H](C)C(N)=O [listing 1 of 2 here],,
,10.1 min,CC(=O)N[C@H](Cc1ccc2ccccc2c1)C(=O)N[C@H](Cc1ccc(Cl)cc1)C(=O)N[C@H](Cc1cccnc1)C(=O)N[C@@H](CO)C(=O)N[C@@H](Cc1ccc(O)cc1)C(=O)N[C@H](CCCNC(N)=O)C(=O)N[C@@H](CC(C)C)C(=O)N[C@@H](CCCNC(=N)N)C(=O)N1CCC[C@H]1C(=O)N[C@H](C)C(N)=O (Ac-[d2Nal][dPhe(4-Cl)][d3Pal]SY[dCit]LRP[dA]-NH2),,
2.1 µg/mL,,CC(=O)N[C@H](Cc1ccc2ccccc2c1)C(=O)N[C@H](Cc1ccc(Cl)cc1)C(=O)N[C@H](Cc1cccnc1)C(=O)N[C@@H](CO)C(=O)N[C@@H](Cc1ccc(O)cc1)C(=O)N[C@H](CCCNC(N)=O)C(=O)N[C@@H](CC(C)C)C(=O)N[C@@H](CCCN=C(N)N)C(=O)N1CCC[C@H]1C(=O)N[C@H](C)C(N)=O (Ac-[d2Nal][dPhe(4-Cl)][d3Pal]SY[dCit]LRP[dA]-NH2),1.56,1 and 2
,9 min,CC(=O)N[C@H](Cc1ccc2ccccc2c1)C(=O)N[C@H](Cc1ccc(Cl)cc1)C(=O)N[C@H](Cc1cccnc1)C(=O)N[C@@H](CO)C(=O)N[C@@H](Cc1ccc(Nc2n[nH]c(N)n2)cc1)C(=O)N[C@H](Cc1ccc(Nc2n[nH]c(N)n2)cc1)C(=O)N[C@@H](CC(C)C)C(=O)N[C@@H](CCCCNC(C)C)C(=O)N1CCC[C@H]1C(=O)N[C@H](C)C(N)=O (Ac-[d2Nal][dPhe(4-Cl)][d3Pal]S[Phe(4-NH(5-NH2triazol-3-yl))][X1]L[Lys(iPr)]P[dA]-NH2) [listing 1 of 2 here],,
34 µg/mL,,CC(=O)N[C@H](Cc1ccc2ccccc2c1)C(=O)N[C@H](Cc1ccc(Cl)cc1)C(=O)N[C@H](Cc1cccnc1)C(=O)N[C@@H](CO)C(=O)N[C@@H](Cc1ccc(O)cc1)C(=O)N[C@H](Cc1cccnc1)C(=O)N[C@@H](CC(C)C)C(=O)N[C@@H](CCCCNC(C)C)C(=O)N1CCC[C@H]1C(=O)N[C@H](C)C(N)=O [listing 2 of 2 here],1.3,1 and 2.5
139 µg/mL,,"CC(=O)N[C@H](Cc1ccc2ccccc2c1)C(=O)N[C@H](Cc1ccc(Cl)cc1)C(=O)N[C@H](Cc1cccnc1)C(=O)N[C@@H](CO)C(=O)N[C@@H](CCCCNc1n[nH]c(N)n1)C(=O)N[C@H](CCCCNc1n[nH]c(N)n1)C(=O)N[C@@H](CC(C)C)C(=O)N[C@@H](CCCCNC(C)C)C(=O)N1CCC[C@H]1C(=O)N[C@H](C)C(N)=O (Ac-[d2Nal][dPhe(4-Cl)][d3Pal]SK(Triazol3yl(1,2,4-5-NH2))[dK](Triazol3yl(1,2,4-5-NH2))L[Lys(iPr)]P[dA]-NH2)",0.23,2
34 µg/mL,,CC(=O)N[C@H](Cc1ccc2ccccc2c1)C(=O)N[C@H](Cc1ccc(Cl)cc1)C(=O)N[C@H](Cc1cccnc1)C(=O)N[C@@H](CO)C(=O)N[C@@H](Cc1ccc(Nc2n[nH]c(N)n2)cc1)C(=O)N[C@H](Cc1ccc(Nc2n[nH]c(N)n2)cc1)C(=O)N(C)[C@@H](CC(C)C)C(=O)N[C@@H](CCCCNC(C)C)C(=O)N1CCC[C@H]1C(=O)N[C@H](C)C(N)=O (Ac-[d2Nal][dPhe(4-Cl)][d3Pal]S[Phe(4-NH(5-NH2triazol-3-yl))][X1][NMeL][Lys(iPr)]P[dA]-NH2) [listing 1 of 2 here],1.6,0.5 and 1
22 µg/mL,,CC(=O)N[C@H](Cc1ccc2ccccc2c1)C(=O)N[C@H](Cc1ccc(Cl)cc1)C(=O)N[C@H](Cc1cccnc1)C(=O)N[C@@H](CO)C(=O)N(C)[C@@H](Cc1ccc(O)cc1)C(=O)N[C@H](CCCCNC(=O)c1cccnc1)C(=O)N[C@@H](CC(C)C)C(=O)N[C@@H](CCCCNC(C)C)C(=O)N1CCC[C@H]1C(=O)N[C@H](C)C(N)=O (Ac-[d2Nal][dPhe(4-Cl)][d3Pal]S[NMeY][dK](Nicotinoyl)L[Lys(iPr)]P[dA]-NH2),1.42,
,10.6 min,CC(=O)N[C@H](Cc1ccc2ccccc2c1)C(=O)N[C@H](Cc1ccc(Cl)cc1)C(=O)N[C@H](Cc1cccnc1)C(=O)N[C@@H](CO)C(=O)N[C@@H](Cc1ccc(Nc2n[nH]c(N)n2)cc1)C(=O)N[C@H](Cc1ccc(Nc2n[nH]c(N)n2)cc1)C(=O)N(C)[C@@H](CC(C)C)C(=O)N[C@@H](CCCCNC(C)C)C(=O)N1CCC[C@H]1C(=O)N[C@H](C)C(N)=O (Ac-[d2Nal][dPhe(4-Cl)][d3Pal]S[Phe(4-NH(5-NH2triazol-3-yl))][X1][NMeL][Lys(iPr)]P[dA]-NH2) [listing 2 of 2 here],,
1.8 µg/mL,,COc1ccc(C(=O)CC[C@@H](NC(=O)[C@H](CCCN=C(N)N)NC(=O)[C@H](CO)NC(=O)[C@@H](Cc2cccnc2)NC(=O)[C@@H](Cc2ccc(Cl)cc2)NC(=O)[C@@H](Cc2ccc3ccccc3c2)NC(C)=O)C(=O)N[C@@H](CC(C)C)C(=O)N[C@@H](CCCN=C(N)N)C(=O)N2CCC[C@H]2C(=O)N[C@H](C)C(N)=O)cc1 (Ac-[d2Nal][dPhe(4-Cl)][d3Pal]SR[dNva(5-oxo-5-(4-MeOPh))]LRP[dA]-NH2),1,0.5 and 1.5
2.9 µg/mL,,CC(=O)N[C@H](Cc1ccc2ccccc2c1)C(=O)N[C@H](Cc1ccc(Cl)cc1)C(=O)N[C@H](Cc1cccnc1)C(=O)N[C@@H](CO)C(=O)N[C@@H](CCCN=C(N)N)C(=O)N[C@H](Cc1cccnc1)C(=O)N[C@@H](CC(C)C)C(=O)N[C@@H](CCCN=C(N)N)C(=O)N1CCC[C@H]1C(=O)N[C@H](C)C(N)=O,0.91,0.5 and 1
> 300 µg/mL,,CC(=O)N[C@H](Cc1ccc2ccccc2c1)C(=O)N[C@H](Cc1ccc(Cl)cc1)C(=O)N[C@H](Cc1cccnc1)C(=O)N[C@@H](CO)C(=O)N[C@@H](CCCCNC(=O)c1cccnc1)C(=O)N[C@H](CCCCNC(=O)c1cccnc1)C(=O)N[C@@H](CC(C)C)C(=O)N[C@@H](CCCCNC(C)C)C(=O)N1CCC[C@H]1C(=O)N[C@H](C)C(N)=O (Ac-[d2Nal][dPhe(4-Cl)][d3Pal]SK(Nicotinoyl)[dK](Nicotinoyl)L[Lys(iPr)]P[dA]-NH2),0.66,1 and 1.5
28 µg/mL,,CC(=O)N[C@H](Cc1ccc2ccccc2c1)C(=O)N[C@H](Cc1ccc(Cl)cc1)C(=O)N[C@H](Cc1cccnc1)C(=O)N[C@@H](CO)C(=O)N[C@@H](Cc1ccc(Nc2n[nH]c(N)n2)cc1)C(=O)N[C@H](Cc1ccc(Nc2n[nH]c(N)n2)cc1)C(=O)N[C@@H](CC(C)C)C(=O)N[C@@H](CCCCNC(C)C)C(=O)N1CCC[C@H]1C(=O)NCC(N)=O (Ac-[d2Nal][dPhe(4-Cl)][d3Pal]S[Phe(4-NH(5-NH2triazol-3-yl))][X1]L[Lys(iPr)]PG-NH2) [listing 2 of 2 here],1,1
224 µg/mL,,CC(=O)N[C@H](Cc1ccc2ccccc2c1)C(=O)N[C@H](Cc1ccc(Cl)cc1)C(=O)N[C@H](Cc1cccnc1)C(=O)N[C@@H](CO)C(=O)N[C@@H](Cc1ccc(Nc2n[nH]c(N)n2)cc1)C(=O)N[C@H](Cc1ccc(Nc2n[nH]c(N)n2)cc1)C(=O)N[C@@H](CC(C)C)C(=O)N[C@@H](CCCCNC(C)C)C(=O)N1CCC[C@H]1C(=O)N[C@H](C)C(N)=O (Ac-[d2Nal][dPhe(4-Cl)][d3Pal]S[Phe(4-NH(5-NH2triazol-3-yl))][X1]L[Lys(iPr)]P[dA]-NH2) [listing 2 of 2 here],1.3,0.5 and 1
66 µg/mL,,CC(=O)N[C@H](Cc1ccc2ccccc2c1)C(=O)N[C@H](Cc1ccc(Cl)cc1)C(=O)N[C@H](Cc1cccnc1)C(=O)N[C@@H](CO)C(=O)N[C@@H](CCCCNc1n[nH]c(N)n1)C(=O)N[C@H](CCCCNc1n[nH]c(N)n1)C(=O)N[C@@H](CC(C)C)C(=O)N[C@@H](CCCCNC(C)C)C(=O)N1CCC[C@H]1C(=O)NCC(N)=O,0.12,1 and 2.5

# Source: ChEMBL document CHEMBL1125357, “Gonadotropin-releasing hormone antagonists with N omega-triazolylornithine, -lysine, or -p-aminophenylalanine residues at positions 5 and 6” (J Med Chem, 1992)
